Experimental data taken from the M2OR odorant receptor database.

Assays:
Conditions in all cases: stereoisomer not certain
UniProt A2ATE5 = target: T1, UniProt A2ATE5
T1 sequence (whole entry): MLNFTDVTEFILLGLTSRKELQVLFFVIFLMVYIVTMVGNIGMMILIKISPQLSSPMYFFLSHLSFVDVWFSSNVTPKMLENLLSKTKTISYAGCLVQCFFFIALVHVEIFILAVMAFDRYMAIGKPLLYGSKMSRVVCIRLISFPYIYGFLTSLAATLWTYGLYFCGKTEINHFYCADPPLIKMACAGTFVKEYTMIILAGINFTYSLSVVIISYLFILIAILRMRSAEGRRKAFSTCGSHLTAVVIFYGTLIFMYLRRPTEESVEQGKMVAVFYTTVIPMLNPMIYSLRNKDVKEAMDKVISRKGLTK
How it was run: (§1)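 Values were gathered from published papers (main text and supplementary material), with extra details requested from the original authors when needed, and checked for typos and inconsistencies. Each receptor–molecule pair is called responsive (active) if the original authors judged the measured signal statistically different from baseline, and non-responsive (inactive) otherwise. Assay methods varied by source, often transient mammalian cell-line luciferase assays. Recorded details include cell line, G-protein, co-transfected protein and tags.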

UniProt A2AVB0 = target: T2, UniProt A2AVB0
T2 sequence (whole entry): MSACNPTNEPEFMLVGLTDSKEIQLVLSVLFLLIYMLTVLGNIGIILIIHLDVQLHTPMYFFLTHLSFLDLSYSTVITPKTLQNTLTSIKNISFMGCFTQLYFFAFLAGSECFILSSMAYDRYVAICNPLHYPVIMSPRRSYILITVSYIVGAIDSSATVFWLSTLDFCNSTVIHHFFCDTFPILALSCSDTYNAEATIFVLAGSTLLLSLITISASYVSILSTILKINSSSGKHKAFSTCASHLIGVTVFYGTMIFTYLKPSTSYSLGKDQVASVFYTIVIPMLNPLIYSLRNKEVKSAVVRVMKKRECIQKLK
How it was run: as §1

UniProt E9PVX1 = target: T3, UniProt E9PVX1
T3 sequence (whole entry): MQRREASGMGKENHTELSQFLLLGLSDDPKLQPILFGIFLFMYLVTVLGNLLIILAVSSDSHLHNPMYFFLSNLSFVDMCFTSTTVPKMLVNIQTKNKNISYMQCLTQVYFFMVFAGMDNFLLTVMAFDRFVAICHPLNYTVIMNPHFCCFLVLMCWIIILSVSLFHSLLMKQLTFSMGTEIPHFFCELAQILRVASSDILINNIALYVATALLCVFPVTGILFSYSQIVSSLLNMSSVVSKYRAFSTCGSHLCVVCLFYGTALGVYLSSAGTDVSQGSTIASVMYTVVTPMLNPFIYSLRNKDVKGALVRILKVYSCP
How it was run: as §1

UniProt E9PZ66 = target: T4, UniProt E9PZ66
T4 sequence (whole entry): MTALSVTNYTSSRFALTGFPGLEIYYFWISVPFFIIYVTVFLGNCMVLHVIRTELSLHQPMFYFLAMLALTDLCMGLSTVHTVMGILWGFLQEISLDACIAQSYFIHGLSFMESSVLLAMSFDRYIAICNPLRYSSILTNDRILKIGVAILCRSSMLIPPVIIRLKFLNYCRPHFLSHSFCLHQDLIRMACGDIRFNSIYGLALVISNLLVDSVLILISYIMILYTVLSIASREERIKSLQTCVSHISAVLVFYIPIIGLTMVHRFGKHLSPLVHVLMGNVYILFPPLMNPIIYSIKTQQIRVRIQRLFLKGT
How it was run: as §1

UniProt E9Q4X7 = target: T5, UniProt E9Q4X7
T5 sequence (whole entry): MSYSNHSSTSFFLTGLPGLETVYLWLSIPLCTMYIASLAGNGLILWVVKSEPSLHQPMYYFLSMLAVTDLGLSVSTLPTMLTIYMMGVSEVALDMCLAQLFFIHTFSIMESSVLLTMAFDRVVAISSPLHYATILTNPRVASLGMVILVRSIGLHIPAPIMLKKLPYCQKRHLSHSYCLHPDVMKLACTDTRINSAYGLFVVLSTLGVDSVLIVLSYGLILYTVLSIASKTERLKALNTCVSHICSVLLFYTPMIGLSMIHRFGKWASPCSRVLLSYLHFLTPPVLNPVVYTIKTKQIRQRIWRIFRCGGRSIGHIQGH
How it was run: as §1

UniProt E9Q546 = target: T6, UniProt E9Q546
T6 sequence (whole entry): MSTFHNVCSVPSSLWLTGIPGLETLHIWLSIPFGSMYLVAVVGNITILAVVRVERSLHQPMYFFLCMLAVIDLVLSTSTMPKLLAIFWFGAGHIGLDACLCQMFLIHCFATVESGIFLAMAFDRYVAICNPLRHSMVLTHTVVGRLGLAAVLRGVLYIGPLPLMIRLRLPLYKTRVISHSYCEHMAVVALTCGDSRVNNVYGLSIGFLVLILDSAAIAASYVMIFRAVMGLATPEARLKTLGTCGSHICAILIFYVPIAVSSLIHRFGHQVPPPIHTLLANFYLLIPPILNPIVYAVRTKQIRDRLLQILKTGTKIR
How it was run: as §1

UniProt E9Q6Z7 = target: T7, UniProt E9Q6Z7
T7 sequence (whole entry): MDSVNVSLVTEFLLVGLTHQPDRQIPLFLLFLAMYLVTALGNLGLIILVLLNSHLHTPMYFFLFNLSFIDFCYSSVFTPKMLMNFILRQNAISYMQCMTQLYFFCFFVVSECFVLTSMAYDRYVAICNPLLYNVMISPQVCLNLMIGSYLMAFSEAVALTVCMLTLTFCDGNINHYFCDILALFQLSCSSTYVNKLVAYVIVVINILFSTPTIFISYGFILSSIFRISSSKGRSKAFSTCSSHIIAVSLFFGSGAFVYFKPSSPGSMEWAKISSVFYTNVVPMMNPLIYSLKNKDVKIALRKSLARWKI
How it was run: as §1

Measured: odorant receptor agonist call

CC(C)=CCCC(C)=CCOC(=O)C(C)C
inactive: all assays above

CC=CC(=O)C1=C(C)CCCC1(C)C
inactive: all assays above

COc1ccccc1
inactive: all assays above

CC1CCC(C(C)C)C(=O)C1 (configuration not stated)
inactive: all assays above

CCCC(C)C(=O)OCC (configuration not stated)
inactive: all assays above

CCCCCOC(=O)CCC
inactive: all assays above

COc1nccnc1C
inactive: all assays above

Cc1ccc2c(c1)OCC(=O)CO2
inactive: all assays above

CCc1ccc(O)cc1
inactive: all assays above

CCC=CCCCCC=O
inactive: all assays above

CCCCCC=CCCC=O
active: UniProt E9Q4X7
inactive: all other assays above

C=C(C)C1CCC2(C)OC2C1 (configuration not stated)
inactive: all assays above

CC(C)=C1CCC(C)CC1=O (configuration not stated)
inactive: all assays above

Cc1ccc(OC(=O)C(C)C)cc1
inactive: all assays above

CCCC=O
inactive: all assays above

CC=C(C)C=O
inactive: all assays above
